# Screens from PubChem BioAssay.
# In the library only some 2.7% were active in any assay of this set; here they are far more common.
# ABCB1 inh: human ABCB1 inhibition, ABCG2 as counter-screen; P08183; CCRF-Adr cells, JC-1 efflux, flow cytometry; inhibition, % at 6.6 µM; hit rate 0.067% among 190,000; in the data active = inhibition above about 40%;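 also: 0% = vehicle and 100% = reference inhibitor; higher value means more JC-1 retained so stronger ABCB1 efflux block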
# Target sequence (P08183 whole entry, looked up): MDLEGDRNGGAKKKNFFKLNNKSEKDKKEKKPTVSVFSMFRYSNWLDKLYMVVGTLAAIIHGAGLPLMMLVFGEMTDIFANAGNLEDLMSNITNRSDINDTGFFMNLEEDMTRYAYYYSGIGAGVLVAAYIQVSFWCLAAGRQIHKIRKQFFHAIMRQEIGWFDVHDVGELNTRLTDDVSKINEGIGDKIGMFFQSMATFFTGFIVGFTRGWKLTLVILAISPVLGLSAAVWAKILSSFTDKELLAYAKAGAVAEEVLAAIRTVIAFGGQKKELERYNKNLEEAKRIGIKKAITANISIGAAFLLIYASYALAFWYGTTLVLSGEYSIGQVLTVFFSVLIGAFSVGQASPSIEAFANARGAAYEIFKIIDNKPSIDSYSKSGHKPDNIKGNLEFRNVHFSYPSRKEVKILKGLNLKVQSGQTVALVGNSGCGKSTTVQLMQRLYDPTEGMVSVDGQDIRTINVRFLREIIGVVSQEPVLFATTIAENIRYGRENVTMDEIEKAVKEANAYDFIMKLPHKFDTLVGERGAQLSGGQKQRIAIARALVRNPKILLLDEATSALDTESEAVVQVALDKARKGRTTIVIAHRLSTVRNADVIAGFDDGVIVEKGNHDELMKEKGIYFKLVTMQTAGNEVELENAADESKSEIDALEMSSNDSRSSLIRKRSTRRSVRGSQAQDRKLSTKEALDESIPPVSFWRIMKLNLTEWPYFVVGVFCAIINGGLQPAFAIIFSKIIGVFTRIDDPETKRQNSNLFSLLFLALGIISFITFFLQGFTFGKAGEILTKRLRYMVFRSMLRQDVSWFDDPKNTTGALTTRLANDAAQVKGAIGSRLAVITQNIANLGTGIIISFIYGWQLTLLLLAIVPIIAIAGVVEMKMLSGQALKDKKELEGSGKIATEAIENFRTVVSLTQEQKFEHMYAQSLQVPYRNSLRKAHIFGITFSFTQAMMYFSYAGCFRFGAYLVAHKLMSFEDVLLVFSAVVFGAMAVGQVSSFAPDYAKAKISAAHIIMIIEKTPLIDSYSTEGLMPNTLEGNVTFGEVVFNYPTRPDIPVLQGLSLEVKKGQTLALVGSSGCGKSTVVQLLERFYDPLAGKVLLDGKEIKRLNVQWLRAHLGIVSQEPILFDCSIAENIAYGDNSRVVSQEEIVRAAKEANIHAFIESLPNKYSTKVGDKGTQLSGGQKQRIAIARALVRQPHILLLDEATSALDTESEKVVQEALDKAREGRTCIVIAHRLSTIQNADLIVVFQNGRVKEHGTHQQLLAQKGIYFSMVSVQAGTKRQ
# FLuc stim CS: affects firefly luciferase, flagging false hits in luciferase stimulation screens; P08659; ATPlite luciferase biochemical, luminescence, 10 min; 0 = ATP-free wells, 1 = DMSO control; activation factor at 10 µM; 200,000 tested, under 10 active;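 active = luciferase activation factor, scaled between plate controls, of at least 2 with compound at 10 µM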
#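 Material: luciferase plus luciferin reagent, cell-free. Medium: PBS buffer for ATP. Also added: ATP substrate, dispensed from a 10.24 µM working solution in PBS. Doses: test compounds dosed from 2 mM stocks in 100% DMSO. Incubation: 10 min post-reagent at room temperature. Technique: light output (luminescence). Read-out basis: luminescence gain marking luciferase activators.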
# Redox H2O2 prof: compounds producing H2O2 with reducing agent – biochemical, NIH compound library profiling, artefact control for MLSCN library redox annotation, primary screen. DTT-dependent redox cycling H2O2, phenol red/HRP absorbance; 100% = 100 µM peroxide control, 0% = buffer. activation, % at 10 µM. hit rate 0.03% among 200,000;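 active = activation of at least 50% relative to the plate's high and low controls in the primary single-dose screen; inactive = activation below 50%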;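 also: compound incubated with DTT at 0.8 mM final as the reducing agent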
# FLuc inhib CS: inhibits firefly luciferase, flagging false hits in luciferase inhibition screens; inhibition, % at 10 µM; AID 1006; ATPLite firefly luciferase biochemical luminescence, 10 min; P08659; hit rate 1.5% among 200,000;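 active = inhibition above about 50% when tested at 10 µM, limit read from the data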
# Measles CPE: protection of cells from measles virus; protection (pct of control), % at 4 µM; hit rate 1.5% among 140,000; Measles virus-infected cells, CPE protection, absorbance; in the data active = protection mostly above about 24%, no sharp cut-off; inactive = mostly below about 26%
# ABCG2 block: inhibitors of human ABCG2 transporter, ABCB1 counter-screen | Q9UNQ0 | IgMXP3 cells, JC-1 efflux, flow cytometry | inhibition, % at 6.6 µM | hit rate 0.1% among 190,000 | AID 1325;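 active = inhibition above 80%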;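 also: 0% = DMSO and 100% = nicardipine control wells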
#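 Test system: IgMXP3 cells (ABCG2) mixed with DDAO far-red-labelled CCRF-Adr cells (ABCB1). Reagent: JC-1 transporter substrate. Compound dosing: single test compound dose, 6.6 µM final. Times: 10 min compound exposure, 25 °C. Detection: flow cytometry of retained JC-1 fluorescence. Read-out basis: efflux inhibition in percent versus controls. Controls: nicardipine and DMSO wells.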
# An asterisk follows results filed as active; · = no result shown.
SMILES,ABCB1 inh,FLuc stim CS,Redox H2O2 prof,FLuc inhib CS,Measles CPE,ABCG2 block
Cc1cc(C(=O)COC(=O)[C@H](C)NC(=O)c2ccco2)c(C)n1Cc1ccco1,0,0.4,-2,56*,·,0
N/C(=N\OC(=O)Cc1ccccc1)c1cccnc1,0,1,-3,2,14,0
CCN(C(=O)CN1CCN(c2ccccc2F)CC1)c1c(N)n(Cc2ccccc2)c(=O)[nH]c1=O,0,1,-1,-1,·,0
CCCCn1c(=O)c(CCC(=O)OCC(=O)NC(=O)NCCOC)nc2ccccc21,1,1,-2,-5,·,7
C=CCNC(=S)N/N=C/c1ccc(C)cc1C,-1,0.4,-1,63*,·,-2
O=C(Nc1ccccc1C(=O)O)c1ccc2ccccc2n1,0,0.4,2,56*,15,2
COc1cc(C(=O)Nc2cccc(-c3cn4cccnc4n3)c2)cc(OC)c1OC,0,0.9,0,9,·,0
COc1ccccc1N1CCN(c2ccc(-c3ccccc3)nn2)CC1,0,0.1,-1,90*,1,6
C=CCNC(=S)N/N=C/c1ccc(C(F)(F)F)cc1,0,0.5,-3,52*,·,4
CCOc1ccc(NC(=S)NC(=O)c2c(Cl)cnn2CC)c([N+](=O)[O-])c1,0,1.1,0,-6,8,1
CC1(C)CC(=O)C(C(=O)Cc2ccccc2[N+](=O)[O-])C(=O)C1,1,1.1,0,-8,11,1
O=C(COc1ccccc1)n1nc(-c2ccc(Cl)cc2)nc1NCc1ccco1,0,1,4,4,40*,4
O=C(c1cc(C2CC2)nc2ccccc12)N1N=C(C(F)F)CC1(O)C(F)F (configuration not stated),1,1,1,-2,19,1
CC(C)(C)c1ccc(C2CC2C(=O)N/N=C\c2cc3ccccc3nc2Cl)cc1 (configuration not stated),0,1.1,11,-5,51*,1
Cc1ccccc1OCC(=O)N/N=C/c1c(C)nn(-c2ccccc2)c1Cl,-4,1,0,0,2,8
N/C(=N\OC(=O)c1ccc(Br)cc1)c1ccccc1,1,0.1,0,95*,3,15
COc1ccc(OCc2nc3ccccc3[nH]2)cc1,·,0.3,0,70*,5,·
COc1cccc(NC(=O)C23CCC(C)(C(=O)O2)C3(C)C)c1 (configuration not stated),0,1,0,-2,4,0
Cc1ccc(C(=O)Nc2cnc3ccccn3c2=O)cc1,0,0.8,0,16,22,2
O=C(CCCc1ccccc1)c1ccc2c(c1)OCCO2,-1,0,-1,95*,4,-3
COc1ccc(-n2ncc3c(=O)n(CC(=O)Nc4ccc(S(=O)(=O)N5CCOCC5)cc4)cnc32)cc1,-1,1.1,0,-6,60*,-3
COc1cccc(CNC(=O)Nc2cccs2)c1,-1,0.8,0,16,44*,-2
CCN(CC)S(=O)(=O)c1ccc(N=NC2=C(O)CCCC2=O)cc1,0,1.1,0,-5,34*,14
CCOC(=O)Cc1csc(NC(=O)c2csc3c2CCCC3)n1,1,0.8,-2,17,15,35
CC(=O)Nc1cccc(NC(=O)c2cc3ccccc3o2)c1,1,0.4,3,64*,17,49
SMILES,ABCB1 inh,FLuc stim CS,Redox H2O2 prof,FLuc inhib CS,Measles CPE,ABCG2 block
Cc1occc1C(=O)Nc1cccc(/C=C/C(=O)O)c1,·,·,-3,·,·,·
CNc1ccccc(-c2ccc3cc4c(cc3n2)OCO4)c1=O,11,0.5,0,53*,15,5
COc1ccc(Cl)cc1NC(=S)NCCC(c1ccccc1)c1ccccc1,-1,1,2,-5,4,1
Cc1ccc(OCC(=O)Nc2ccc3c(c2)OCO3)c(C)c1,1,0.5,0,54*,·,12
CCOC(=O)COn1c(=O)c(-c2cc3ccccc3o2)[n+]([O-])c2ccccc21,1,0.5,0,52*,5,6
CC(C)Cc1cc(C(=O)Nc2sc3c(c2C#N)CCC3)no1,0,1,-4,-2,5,0
